This note sets out measurements from ChEMBL document CHEMBL1141538, “Carboxylic acid bioisosteres acylsulfonamides, acylsulfamides, and sulfonylureas as novel antagonists of the CXCR2 receptor” (Bioorg Med Chem Lett, 2008).

Data set [1] addresses T1, C-X-C chemokine receptor type 2 (Homo sapiens, UniProt P25025).
T1 sequence (P25025 whole entry): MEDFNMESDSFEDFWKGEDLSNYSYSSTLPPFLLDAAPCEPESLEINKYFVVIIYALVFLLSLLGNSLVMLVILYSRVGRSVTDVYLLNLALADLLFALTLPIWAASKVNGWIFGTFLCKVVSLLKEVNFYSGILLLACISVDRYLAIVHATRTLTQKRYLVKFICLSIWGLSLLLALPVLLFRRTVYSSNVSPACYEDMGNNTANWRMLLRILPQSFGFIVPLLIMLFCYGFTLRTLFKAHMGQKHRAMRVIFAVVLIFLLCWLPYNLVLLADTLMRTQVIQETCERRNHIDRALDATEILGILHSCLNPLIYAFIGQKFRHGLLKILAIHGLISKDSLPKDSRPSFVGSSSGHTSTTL
Description: Displacement of europium labeled-human IL8 from human cloned CXCR2 expressed in Sf9 membrane with Galphai3-beta-1-gamma-2 by DELFIA binding assay. The gist of the method:
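Lysates (40 µg/mL) incubated in triplicate with 2 nM Eu-IL-8 and compound, 90 min at room temperature. Filtered and washed, enhancement solution added, time-resolved fluorescence read at 340/612 nm with 400 µs delay. Background defined with 200 nM unlabeled human IL-8. IC50 by four-parameter logistic fit.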

The target in data set [2] is T1, C-X-C chemokine receptor type 2. Put plainly: Antagonist activity at human cloned CXCR2 by calcium flux FLIPR assay. It is filed as functional. The method, boiled down:
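Chem-1 cells carrying cloned human CXCR2 coupled to Gi/o, seeded at 5 × 10⁵ cells/mL and left to adhere overnight in DMEM without G-418. Loaded with half-strength Calcium 3 dye in HBSS/20 mM Hepes pH 7.4/2.5 mM probenecid, with compound in triplicate, 30 min at 37 °C then 30 min at room temperature. Stimulated with human IL-8 (4 nM solution added). Fluorescence 485/525 read every 2 s. IC50 from a four-parameter logistic fit.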
On the technique in general: Calcium assays in cells follow changes in intracellular calcium, usually with a dye or a luminescent sensor.

The target in another data set is T2, Cytochrome P450 1A2 (Homo sapiens, UniProt P05177).
T2 sequence (P05177 whole entry): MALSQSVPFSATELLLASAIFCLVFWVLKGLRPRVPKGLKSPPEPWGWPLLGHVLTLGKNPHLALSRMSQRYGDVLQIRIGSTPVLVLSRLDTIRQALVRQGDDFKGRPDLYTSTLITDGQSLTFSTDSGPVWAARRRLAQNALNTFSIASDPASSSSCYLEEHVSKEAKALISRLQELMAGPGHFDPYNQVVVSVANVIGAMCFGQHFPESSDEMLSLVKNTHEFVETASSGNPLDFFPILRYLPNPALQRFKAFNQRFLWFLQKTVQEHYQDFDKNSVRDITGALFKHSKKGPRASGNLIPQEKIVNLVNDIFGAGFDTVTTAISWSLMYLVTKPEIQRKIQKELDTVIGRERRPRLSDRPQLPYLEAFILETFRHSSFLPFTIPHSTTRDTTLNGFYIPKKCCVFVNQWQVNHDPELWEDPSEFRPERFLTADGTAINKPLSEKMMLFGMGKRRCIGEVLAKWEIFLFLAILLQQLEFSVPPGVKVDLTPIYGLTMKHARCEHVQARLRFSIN
Description: Inhibition of CYP1A2. It is filed as ADME.

Another data set addresses Cytochrome P450 2C9 (Homo sapiens, UniProt P11712). Put plainly: Inhibition of CYP2C9. It is filed as ADME.
In a further data set the target is Cytochrome P450 3A4 (Homo sapiens, UniProt P08684). Put plainly: Inhibition of CYP3A4. It is filed as ADME.
For another data set, the target named is Cytochrome P450 2C19 (Homo sapiens, UniProt P33261). Put plainly: Inhibition of CYP2C19. It is filed as ADME.
A further data set deals with Cytochrome P450 2D6 (Homo sapiens, UniProt P10635). Put plainly: Inhibition of CYP2D6. It is filed as ADME.
Data set [3] in a line: Stability in rat liver microsomes after 10 mins. It is filed as ADME, Microsome. Particulars: read-out: Stability. (Liver microsomes are vesicles of endoplasmic reticulum, rich in cytochrome P450 enzymes.)
The nature of data set [4]: Stability in human liver microsomes after 10 mins. It is filed as ADME, Microsome. Particulars: read-out: Stability.
Data set [5] in a line: Plasma protein binding in rat. It is filed as ADME, cell-free. Conditions: read-out: PPB.
Data set [6] can be described thus: Half life in iv dosed rat. Particulars: in vivo. It is filed as ADME, organism-based.
Data set [7] in a line: Clearance in iv dosed rat. It is filed as ADME, organism-based. Particulars: in vivo.
A short description of data set [8]: Oral bioavailability in rat. Particulars: in vivo. It is filed as ADME, organism-based.
The subject of data set [9] is Rattus norvegicus. Put plainly: Reduction of hyperoxia-induced neutrophil accumulation in newborn rat at 10 mg/kg, ip after 7 days. It is filed as functional. Set-up: scale not given: the % may be the effect or the level left. Conditions: route intraperitoneal.
Data set [10] has as its system Rattus norvegicus. Put plainly: Reduction of hyperoxia-induced neutrophil accumulation in newborn rat at 10 mg/kg, ip after 7 days. Conditions: route intraperitoneal. Set-up: scale not given: the % may be the effect or the level left.

Cytochrome P450 2D6, sequence (P10635 whole entry): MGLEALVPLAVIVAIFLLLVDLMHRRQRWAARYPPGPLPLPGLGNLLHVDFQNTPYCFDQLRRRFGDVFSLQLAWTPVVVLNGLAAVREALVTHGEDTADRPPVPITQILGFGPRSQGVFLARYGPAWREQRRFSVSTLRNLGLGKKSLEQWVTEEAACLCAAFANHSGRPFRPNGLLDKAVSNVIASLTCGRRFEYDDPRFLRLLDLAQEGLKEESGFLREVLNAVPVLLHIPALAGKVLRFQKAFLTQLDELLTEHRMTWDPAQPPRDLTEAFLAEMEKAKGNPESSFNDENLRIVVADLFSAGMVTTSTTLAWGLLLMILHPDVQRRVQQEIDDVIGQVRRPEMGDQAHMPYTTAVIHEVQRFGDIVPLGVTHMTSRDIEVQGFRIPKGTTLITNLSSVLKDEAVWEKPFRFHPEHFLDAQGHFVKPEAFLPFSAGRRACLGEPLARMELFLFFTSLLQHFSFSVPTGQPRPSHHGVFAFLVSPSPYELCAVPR
Cytochrome P450 2C19, sequence (P33261 whole entry): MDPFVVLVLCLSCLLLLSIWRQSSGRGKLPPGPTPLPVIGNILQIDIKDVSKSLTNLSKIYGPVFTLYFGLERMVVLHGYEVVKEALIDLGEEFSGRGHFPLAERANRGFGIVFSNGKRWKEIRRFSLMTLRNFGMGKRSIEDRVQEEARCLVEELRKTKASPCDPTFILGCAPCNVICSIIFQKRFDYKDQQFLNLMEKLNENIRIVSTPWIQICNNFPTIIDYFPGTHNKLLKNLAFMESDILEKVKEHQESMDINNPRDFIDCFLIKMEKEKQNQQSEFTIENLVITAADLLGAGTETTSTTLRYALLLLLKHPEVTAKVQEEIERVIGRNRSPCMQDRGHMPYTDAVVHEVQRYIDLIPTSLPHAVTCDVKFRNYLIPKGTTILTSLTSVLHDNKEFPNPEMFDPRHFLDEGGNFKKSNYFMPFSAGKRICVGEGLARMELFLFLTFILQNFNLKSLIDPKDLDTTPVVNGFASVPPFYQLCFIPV
Cytochrome P450 3A4, sequence (P08684 whole entry): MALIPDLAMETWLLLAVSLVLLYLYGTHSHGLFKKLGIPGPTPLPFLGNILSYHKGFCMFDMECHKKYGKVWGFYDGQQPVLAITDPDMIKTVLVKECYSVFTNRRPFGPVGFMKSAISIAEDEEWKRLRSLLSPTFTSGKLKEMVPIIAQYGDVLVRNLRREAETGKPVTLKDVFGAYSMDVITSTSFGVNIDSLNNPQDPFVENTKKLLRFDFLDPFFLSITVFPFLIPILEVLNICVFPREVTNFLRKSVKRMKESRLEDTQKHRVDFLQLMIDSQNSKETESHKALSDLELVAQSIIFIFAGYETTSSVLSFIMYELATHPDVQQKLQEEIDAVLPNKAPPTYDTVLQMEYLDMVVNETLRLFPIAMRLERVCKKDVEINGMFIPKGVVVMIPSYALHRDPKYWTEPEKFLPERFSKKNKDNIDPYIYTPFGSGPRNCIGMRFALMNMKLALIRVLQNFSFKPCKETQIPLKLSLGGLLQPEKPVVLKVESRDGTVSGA
Cytochrome P450 2C9, sequence (P11712 whole entry): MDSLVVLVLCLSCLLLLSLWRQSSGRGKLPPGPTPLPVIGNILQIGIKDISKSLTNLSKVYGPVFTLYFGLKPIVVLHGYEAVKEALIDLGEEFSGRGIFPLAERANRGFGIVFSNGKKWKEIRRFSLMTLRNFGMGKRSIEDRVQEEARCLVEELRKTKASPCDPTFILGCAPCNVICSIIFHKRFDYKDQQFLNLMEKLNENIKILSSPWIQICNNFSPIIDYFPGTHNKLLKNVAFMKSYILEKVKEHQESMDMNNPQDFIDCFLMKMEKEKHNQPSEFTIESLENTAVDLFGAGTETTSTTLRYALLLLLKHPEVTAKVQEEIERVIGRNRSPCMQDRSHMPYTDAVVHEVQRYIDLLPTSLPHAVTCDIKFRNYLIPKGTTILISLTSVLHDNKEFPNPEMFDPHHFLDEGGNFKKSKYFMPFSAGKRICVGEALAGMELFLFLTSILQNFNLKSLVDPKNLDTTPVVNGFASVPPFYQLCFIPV

What is called IC50 is the concentration needed to halve the response being measured. `N#Cc1ccc2[nH]c(-c3ccc(F)cc3)c(CCCC(=O)NS(=O)(=O)N3CCOCC3)c2c1` came in with a concentration for half-maximal inhibition (IC50) in [1] of 150 nM.
Molecule `COc1cc2[nH]c(-c3ccc(F)cc3)c(CCCC(=O)NS(=O)(=O)N(C)C)c2cc1C#N` yielded an IC50 in data set [1] of 57 nM.
For `Cc1cc2[nH]c(-c3ccc(F)cc3)c(CCCC(=O)NS(=O)(=O)N(C)C)c2cc1C#N`, in data set [1], the IC50 was found to be 24 nM.
The molecule `CS(=O)(=O)NC(=O)NCCc1c(-c2ccc(F)cc2)[nH]c2ccc(C#N)cc12` yielded an IC50 in data set [1] of 640 nM.
For `O=C(NCCc1c(-c2ccc(F)cc2)[nH]c2ccc(Br)cc12)NS(=O)(=O)c1ccccc1`, the IC50 amounted to 120 nM in [1] and 4 nM in data set [2].
`N#Cc1ccc2[nH]c(-c3ccc(F)cc3)c(CCNC(=O)NS(=O)(=O)c3ccc(F)cc3)c2c1` returned an IC50 in data set [1] of 520 nM.
For `N#Cc1ccc2[nH]c(-c3ccc(F)cc3)c(CCNC(=O)NS(=O)(=O)c3ccccc3)c2c1`, the half-inhibitory concentration (IC50) in data set [1] turned out to be 140 nM.
Still for that read-out and setting: the result for `CC(C)S(=O)(=O)NC(=O)CCCc1c(-c2ccc(F)cc2)[nH]c2ccc(C#N)cc12` reads 220 nM; that for `CS(=O)(=O)NC(=O)CCCc1c(-c2ccc(F)cc2)[nH]c2ccc(Br)cc12`, 170 nM.
`CCS(=O)(=O)NC(=O)CCCc1c(-c2ccc(F)cc2)[nH]c2ccc(C#N)cc12` came in with an IC50 in data set [1] of 64 nM.
`N#Cc1ccc2[nH]c(-c3ccc(F)cc3)c(CCCC(=O)NS(=O)(=O)c3ccccc3)c2c1` returned a 50% inhibitory concentration (IC50) in data set [1] of 260 nM.
As to `N#Cc1ccc2[nH]c(-c3ccc(F)cc3)c(CCCC(=O)NS(=O)(=O)C(F)(F)F)c2c1`, the IC50 in data set [1] amounted to 87 nM; in [2] it was 70 nM.
As to `CNS(=O)(=O)NC(=O)CCCc1c(-c2ccc(F)cc2)[nH]c2ccc(C#N)cc12`, the values for the IC50 in data set [1] and in data set [2] were 120 nM and 14 nM, respectively.
As for `N#Cc1ccc2[nH]c(-c3ccc(F)cc3)c(CCCC(=O)NS(N)(=O)=O)c2c1`, the IC50 in data set [1] is 66 nM.
`CCCCNS(=O)(=O)NC(=O)CCCc1c(-c2ccc(F)cc2)[nH]c2ccc(C#N)cc12` came in with an IC50 in data set [1] of 1100 nM.
The molecule `CN(C(=O)CCCc1c(-c2ccc(F)cc2)[nH]c2ccc(C#N)cc12)S(C)(=O)=O` gave an IC50 in data set [1] of over 2000 nM.
Consider `CCCS(=O)(=O)NC(=O)CCCc1c(-c2ccc(F)cc2)[nH]c2ccc(C#N)cc12`, for which the IC50 in data set [1] worked out at 1300 nM.
The molecule `COCCNS(=O)(=O)NC(=O)CCCc1c(-c2ccc(F)cc2)[nH]c2ccc(C#N)cc12` had an IC50 in data set [1] of 260 nM.
The same measure, in the same setting: the result for `Cc1cc2[nH]c(-c3ccc(F)cc3)c(CCCC(=O)NS(C)(=O)=O)c2cc1C#N` reads 19 nM.
What is called half-life is the time needed for the level to fall by half in the phase considered. The clearance is a measure of how efficiently the substance is removed, as volume per time. Consider `CN(C)S(=O)(=O)NC(=O)CCCc1c(-c2ccc(F)cc2)[nH]c2ccc(C#N)cc12`, for which the half-maximal inhibitory concentration (IC50) was over 5000 nM on Cytochrome P450 1A2; 50 nM in [1]; 5 nM in [2]; 1320 nM against Cytochrome P450 2C9; over 5000 nM on Cytochrome P450 3A4; over 5000 nM against Cytochrome P450 2C19. Moreover, at Cytochrome P450 2D6, the IC50 was over 5000 nM. Moreover, the remaining at 10 min in [3] was found to be 100%; in [4], 76.8%. Moreover, the fraction unbound in data set [5] is under 0.01. In [6], the half-life is 2.7 h. The clearance in data set [7] was 3.8 mL/min/kg. For the same molecule, the bioavailability in data set [8] came to 107%. The Activity in the data set with Rattus norvegicus [9] and in the data set with Rattus norvegicus [10] was 50% in each case.
`CCN(CC)S(=O)(=O)NC(=O)CCCc1c(-c2ccc(F)cc2)[nH]c2ccc(C#N)cc12` returned an IC50 in [1] of 1100 nM.
As to `N#Cc1ccc2[nH]c(-c3ccc(F)cc3)c(CCCC(=O)NS(=O)(=O)Cc3ccccc3)c2c1`, the IC50 in [1] turned out to be 1400 nM.
On the same count and under the same terms, the result for `COc1cc2[nH]c(-c3ccc(F)cc3)c(CCCC(=O)NS(C)(=O)=O)c2cc1C#N` reads 160 nM; that for `N#Cc1ccc2[nH]c(-c3ccc(F)cc3)c(CCCC(=O)NS(=O)(=O)Nc3ccccc3)c2c1`, 880 nM.
With `CS(=O)(=O)NC(=O)NCCc1c(-c2ccc(F)cc2)[nH]c2ccc(Br)cc12`, the half-maximal inhibitory concentration (IC50) turned out to be 250 nM in data set [1] and 90 nM in [2].
Regarding `N#Cc1ccc2[nH]c(-c3ccc(F)cc3)c(CCNC(=O)NS(=O)(=O)c3ccccc3Cl)c2c1`, the IC50 in [1] was 400 nM.
Take `CS(=O)(=O)NC(=O)CCCc1c(-c2ccc(F)cc2)[nH]c2ccc(C#N)cc12`: the values for the IC50 in [1] and in data set [2] were 72 nM and 32 nM, respectively.
